Experimental data pooled from the literature.
Lines come from different studies, so protocols differ.
Cacna1b: Voltage-dependent N-type calcium channel subunit alpha-1B (Cacna1b, Rattus norvegicus, UniProt Q02294)
Genome polyprotein protease: Genome polyprotein, protease (ZIKV, UniProt A0A024B7W1)
NR1H2: Oxysterols receptor LXR-beta (NR1H2, Homo sapiens, UniProt P55055)
DPP9: Dipeptidyl peptidase 9 (DPP9, Homo sapiens, UniProt Q86TI2)
CTSB: Cathepsin B (CTSB, Homo sapiens, UniProt P07858)
USP14: Ubiquitin carboxyl-terminal hydrolase 14 (USP14, Homo sapiens, UniProt P54578)

`O=C1N=C(N2CCCCN2)S/C1=C\c1ccc(F)cc1O` gave an inhibition of < 10% (5-hydroxytryptamine receptor 6 (HTR6, Homo sapiens, UniProt P50406); ligand displacement, radioligand; 10 µM).
With `CC(C)N1CCC[C@H]1CNC(=O)c1cn(C2CCCC2)c(=O)c2c1c1ccccc1n2C` the inhibition was 2% (Cacna1b; ligand displacement, radioligand; 10 µM).
`C[C@@H]1O[C@@H](OC[C@H]2O[C@@H](Oc3c(-c4ccc(O)c(O)c4)oc4cc(O)cc(O)c4c3=O)[C@H](O)[C@@H](O)[C@@H]2O)[C@H](O)[C@H](O)[C@H]1O` gave an inhibition of 95.4% (Genome polyprotein protease; enzyme activity, inhibitor; 200 µM, pH 8.5).
With `c1ccc(C(NCCNC(c2ccccc2)c2ccccc2)c2ccccc2)cc1` the inhibition was -6% (Cacna1b; cell-free assay; 10 µM).
`CCN(CC)CCCC[C@H](NC(=O)[C@H](CC(C)C)NC(=O)[C@H](C)NC(=O)[C@H](Cc1ccccc1)NC(=O)c1ccc(C(C)(C)C)cc1)C(=O)N[C@@H](CO)C(=O)OC` has an inhibition of 8% (5-hydroxytryptamine receptor 7 (HTR7, Homo sapiens, UniProt P34969); ligand displacement, radioligand; 10 µM).
With `O=C(Nc1cccnn1)N1CCN([C@@H]2CCOc3cc(C(F)(F)F)ccc32)CC1` the inhibition was -6% (NR1H2; cell-free assay; 20 µM).
`CCOC(=O)c1ccc(OC(=O)CCCCCNC(=N)N)cc1` gave an inhibition of 14% (DPP9; enzyme activity, inhibitor; 10 µM).
The inhibition of `COc1cc(Nc2ncc(F)c(Nc3ccc4c(n3)NC(=O)C(C)(C)O4)n2)cc(OC)c1OC` is reported as 7% (SNF-related serine/threonine-protein kinase (SNRK, Homo sapiens, UniProt Q9NRH2); binding; 10 µM).
`CC(C)C[C@H](NC(=O)[C@H]1O[C@@H]1C(=O)O)C(=O)NCCCCN=C(N)N` has an inhibition of 32% (CTSB; enzyme activity, inhibitor; 500 pM).
`O=c1cc(-c2ccccc2)oc2cc(O)cc(O)c12` has an inhibition of 19% (Genome polyprotein protease; enzyme activity, inhibitor, FRET; 100 µM, pH 7).
The inhibition of `OC(CCN1CC=C(c2ccc(F)cc2)CC1)c1ccc(F)c2ccccc12` (stereo not drawn) is reported as 18% (Plasmepsin II (Plasmodium falciparum, UniProt P46925); enzyme activity, inhibitor; 5 µM).
For `Cn1cc(-c2cccc(N3CCc4c(sc5c4CC(C)(C)C5)C3=O)c2CO)cc(Nc2ccncn2)c1=O`, the inhibition was -1% (Cyclin-dependent kinase 8, with cyclin C (CDK8, Homo sapiens, UniProt P49336); enzyme activity, inhibitor; 1 µM).
`Oc1cc(O)c2c(c1)O[C@H](c1cc(O)c(O)c(O)c1)[C@H](O)C2` gave an inhibition of 7% (Genome polyprotein protease; enzyme activity, inhibitor, FRET; 100 µM, pH 7).
The inhibition of `N#Cc1ccc(NCCNCC(=O)N2N=CCC2C#N)nc1` (stereo not drawn) is reported as 49% (DPP9; enzyme activity, inhibitor; 1 µM).
`COc1ccc(-c2oc3c(CC=C(C)C)c(O)cc(O)c3c(=O)c2O)cc1` has an inhibition of 19% (Genome polyprotein protease; enzyme activity, inhibitor, FRET; 100 µM, pH 7).
The inhibition of `N=C(N)c1ccc2cc(OC(=O)c3ccc(N=C(N)N)cc3)ccc2c1` is reported as 0% (USP14; enzyme activity, inhibitor; 10 µM).
`CC(C)Cn1cnc2c(N)nc3ccccc3c21` gave an inhibition of 65% (Alpha-1A adrenergic receptor (Adra1a, Rattus norvegicus, UniProt P43140); ligand displacement, radioligand; 10 µM).
`Cc1ncc(C)n2nc(/C=C/c3nc(N4CCCC4)cc(N4CCOCC4)n3)nc12` gave an inhibition of -19% (NR1H2; cell-free assay; 10 µM).
`C#Cc1n[nH]c2c(-c3cn(C(C)c4ccccn4)c(=O)[nH]c3=O)cc(F)cc12` (stereo not drawn) gave an inhibition of 8.3% (Dual specificity protein kinase CLK3 (CLK3, Homo sapiens, UniProt P49761); enzyme activity, inhibitor; 1 µM).
For `Cn1c(=O)c2ncnnc2n(C)c1=O`, the inhibition was 96% (USP14; enzyme activity, inhibitor; 17 µM).
`O=C1c2c(O)cc(O)cc2O[C@H](c2cc(O)c(O)c(O)c2)[C@H]1O` has an inhibition of 23% (Genome polyprotein protease; enzyme activity, inhibitor, FRET; 100 µM, pH 7).
With `C#Cc1n[nH]c2c(-c3cn([C@@H](C)c4ccccc4)c(=O)[nH]c3=O)cc(F)cc12` the inhibition was -4.8% (Cyclin-dependent kinase 2, with cyclin E1 (CDK2, Homo sapiens, UniProt P24941); enzyme activity, inhibitor; 0.1 µM).
The inhibition of `Oc1cccc(O)c1O` is reported as 11% (Genome polyprotein protease; enzyme activity, inhibitor, FRET; 100 µM, pH 7).
With `CN(C)C(=O)COC(=O)Cc1ccc(OC(=O)c2ccc(NC(=N)N)cc2)cc1` the inhibition was 0% (CTSB; enzyme activity, inhibitor; 10 µM).
